In ChEMBL document CHEMBL1152669, “New R/S-3,4-dihydro-2,2-dimethyl-2H-1-benzopyrans as K(ATP) channel openers: modulation of the 4-position” (Bioorg Med Chem, 2009):
The source made the active and inactive calls. The rule behind the calls is not given here.

Key:
Rattus norvegicus [1] = species on record: Rattus norvegicus; test: Channel opening activity at KATP channel in Wistar rat pancreatic islets assessed as glucose-induced residual insulin secretion at 10 uM after 90 mins by radioimmunology
In short: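 Islets from adult fed rats, groups of 10, preincubated 30 min at 37 °C in bicarbonate salt medium with 2.8 mM glucose, 0.5% dialyzed albumin, O2/CO2 gassed. Then incubated 90 min at 37 °C with 16.7 mM glucose plus drug. Insulin by radioimmunoassay against rat insulin standard; expressed as % of drug-free 16.7 mM glucose control; mean ± SEM (n).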

Rattus norvegicus [2] = species on record: Rattus norvegicus; test: Channel opening activity at KATP channel in Wistar rat pancreatic islets assessed as glucose-induced residual insulin secretion at 1 uM after 90 mins by radioimmunology
[3] = Channel opening activity at KATP channel in Wistar rat endothelium-denuded aortic ring assessed as relaxation of KCl-induced contraction; type: tissue-based; conditions: Aorta
In short: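 Thoracic aortic rings (3–4 mm, endothelium-free) from adult fed rats, 37 °C, O2/CO2 95/5 gassed; isometric tension. After 60 min equilibration, contracted with 30 mM KCl; once stable, drug added cumulatively to maximal relaxation or 300 µM. Relaxation as % of KCl contraction; EC50 (50% inhibition of plateau) from dose–response curves; mean ± SEM (n).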

Rattus norvegicus [4] = species on record: Rattus norvegicus; test: Channel opening activity at KATP channel in Wistar rat pancreatic islets assessed as increase in rubidium outflow at 10 uM by scintillation counting
In short: (§1)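 Groups of 100 islets from adult fed rats loaded 60 min at 37 °C with 86Rb in bicarbonate medium with 16.7 mM glucose and 0.5% albumin, washed three times, then perifused at 1.0 mL/min. Effluent collected in 1-min fractions from min 31 to 90, counted by scintillation along with final islet content. Output as fractional outflow rate (% of islet content per min). Glibenclamide 10 µM used as KATP blocker.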

Rattus norvegicus [5] = species on record: Rattus norvegicus; test: Channel opening activity at KATP channel in Wistar rat pancreatic islets assessed as increase in rubidium outflow at 10 uM by scintillation counting in presence of glibenclamide; in short: as §1

Compound	Activity (Rattus norvegicus [1]) [%]	Activity (Rattus norvegicus [2]) [%]	EC50 [3] [nM]	Activity (Rattus norvegicus [4])	Activity (Rattus norvegicus [5])
CC1=Nc2ccc(Cl)cc2S(=O)(=O)N1	73.9	87.5	–	–	–
CC1(C)CC(NC(=S)Nc2cccc([N+](=O)[O-])c2)c2cc(Br)ccc2O1 (stereo unspecified)	13.5	64.3	> 10000	–	–
CC1(C)CC(NC(=S)Nc2cccc(C#N)c2)c2cc(F)ccc2O1 (stereo unspecified)	16.1	80	2600	–	–
CC1(C)CC(NC(=S)Nc2cccnc2)c2cc(F)ccc2O1 (stereo unspecified)	62.1	–	6600	–	–
CC(N/C(=N\C#N)Nc1ccncc1)C(C)(C)C (racemic) [PINACIDIL ANHYDROUS]	–	–	350	–	–
CC1(C)CC(NC(=S)Nc2cccc(C#N)c2)c2cc(Br)ccc2O1 (stereo unspecified)	14.2	65.5	640	–	–
CC1(C)CC(NC(=S)Nc2ccc([N+](=O)[O-])cc2)c2cc(Cl)ccc2O1 (stereo unspecified)	10.3	67.3	> 10000	–	–
CC1(C)CC(NC(=S)Nc2cccnc2)c2cc(Cl)ccc2O1 (stereo unspecified)	50.2	–	2800	–	–
CS/C(=N\c1ccc(Cl)cc1)NC1CC(C)(C)Oc2ccc(Br)cc21 (stereo unspecified)	40.8	89.4	> 10000	–	–
CS/C(=N\c1cccc(C#N)c1)NC1CC(C)(C)Oc2ccc(Br)cc21 (stereo unspecified)	37.7	93.7	> 30000	–	–
CC1(C)Oc2ccc(C#N)cc2C(N2CCCC2=O)C1O (racemic) [CROMAKALIM]	94.4	95.3	130	–	–
CC1(C)CC(NC(=S)Nc2ccsc2)c2cc(Cl)ccc2O1 (stereo unspecified)	51.9	–	> 3000	–	–
CC1(C)CC(NC(=S)Nc2ccc(C#N)cc2)c2cc(F)ccc2O1 (stereo unspecified)	12	64.7	> 3000	–	–
CC1(C)CC(NC(=S)Nc2ccc(C#N)cc2)c2cc(Br)ccc2O1 (stereo unspecified)	11.7	57.5	> 10000	–	–
CC1(C)CC(NC(=S)Nc2ccc([N+](=O)[O-])cc2)c2cc(F)ccc2O1 (stereo unspecified)	10.7	74.3	> 3000	–	–
CC1(C)CC(NC(=S)Nc2ccsc2)c2cc(Br)ccc2O1 (stereo unspecified)	44	–	> 10000	–	–
CC1(C)CC(NC(=S)Nc2ccc([N+](=O)[O-])cc2)c2cc(Br)ccc2O1 (stereo unspecified)	13.5	61.3	> 10000	Active	inactive
CC1(C)CC(NC(=S)Nc2cccnc2)c2cc(Br)ccc2O1 (stereo unspecified)	44.3	–	3700	–	–
CC1(C)CC(NC(=S)Nc2cccc(C#N)c2)c2cc(Cl)ccc2O1 (stereo unspecified)	15.8	66.2	600	–	–
CC1(C)CC(NC(=S)Nc2ccc(C#N)cc2)c2cc(Cl)ccc2O1 (stereo unspecified)	10.6	47.8	> 10000	–	–
CC1(C)CC(N/C(=N/C#N)Nc2ccc(Cl)cc2)c2cc(Br)ccc2O1 (stereo unspecified)	42.7	95.8	11400	–	–
CC1(C)CC(N/C(=N/C#N)Nc2cccc(C#N)c2)c2cc(Br)ccc2O1 (stereo unspecified)	45.3	90.5	5200	–	–
CC1(C)CC(NC(=S)Nc2cccc([N+](=O)[O-])c2)c2cc(Cl)ccc2O1 (stereo unspecified)	14.4	64.3	> 3000	–	–
CC1(C)CC(NC(=S)Nc2cccc([N+](=O)[O-])c2)c2cc(F)ccc2O1 (stereo unspecified)	11.5	76.1	> 3000	–	–
